# Measured values from ChEMBL document CHEMBL5257161, “Mycobacterium tuberculosis CitA activity is modulated by cysteine oxidation and pyruvate binding” (RSC Med Chem, 2023).
# How the values were obtained:
# [1] = target: T1, Putative citrate synthase 2 (Mycobacterium tuberculosis) (UniProt P9WPD3); assay: Binding affinity to Mycobacterium tuberculosis wild type CitA expressed in Escherichia coli cells assessed as change in melting temperature in presence of pyruvate by thermal shift assay
# T1 sequence (whole entry): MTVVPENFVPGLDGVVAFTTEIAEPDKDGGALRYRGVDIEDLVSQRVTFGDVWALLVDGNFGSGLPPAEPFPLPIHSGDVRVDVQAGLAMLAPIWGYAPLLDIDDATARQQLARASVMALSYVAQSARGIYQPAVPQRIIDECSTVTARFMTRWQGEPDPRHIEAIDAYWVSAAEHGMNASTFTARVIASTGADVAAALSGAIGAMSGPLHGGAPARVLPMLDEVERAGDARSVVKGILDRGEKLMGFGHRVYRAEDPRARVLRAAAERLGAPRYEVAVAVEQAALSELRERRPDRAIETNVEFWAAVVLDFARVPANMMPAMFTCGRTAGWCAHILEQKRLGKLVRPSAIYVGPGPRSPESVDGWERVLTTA
# Method in brief: (§1)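 Thermal shift used 25 μM purified protein in 50 mM Tris pH 8.0 with 2 mM ligand (sodium pyruvate, OAA, or both), plus Protein Thermal Shift dye at 2X final. ΔTm was taken from the melt-curve derivative relative to protein without ligand.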
# [2] = target: T1, Putative citrate synthase 2 (Mycobacterium tuberculosis); assay: Binding affinity to Mycobacterium tuberculosis wild type CitA expressed in Escherichia coli cells assessed as change in melting temperature by thermal shift assay; method in brief: as §1
# [3] = target: T1, Putative citrate synthase 2 (Mycobacterium tuberculosis); assay: Binding affinity to Mycobacterium tuberculosis wild type CitA expressed in Escherichia coli cells assessed as change in melting temperature in presence of oxaloacetate by thermal shift assay; method in brief: as §1
# [4] = target: T1, Putative citrate synthase 2 (Mycobacterium tuberculosis); assay: Inhibition of Mycobacterium tuberculosis wild type CitA expressed in Escherichia coli cells by UV spectrophotometric based analysis
# Method in brief: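 Michael acceptor compounds were added directly to the DTNB/OAA/AcCoA reaction with 10 nM CitA in 50 mM Tris pH 8.0 at 25 °C, read at 412 nm. The screen used 20 μM compound. Dose–response data were fitted to the Hill equation for apparent IC50. A control measured how fast the compounds react with reaction components.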
SMILES,ΔTm [1],ΔTm [2],ΔTm [3],Activity [4]
O=C(O)CC(=O)C(=O)O,12.3 °C,11.2 °C,,
CC(=O)CC(=O)O,,0.19 °C,,
O=CC(=O)O,,0.1 °C,,
CC(=O)C(=O)O,,2.31 °C,12.3 °C,Dose-Dependent Effect
O=C(O)CO,,0.15 °C,,
